Consider 20 compounds from ChEMBL document CHEMBL3124769, “Synthesis and antitumor activities of novel dipeptide derivatives derived from dehydroabietic acid” (Bioorg Med Chem Lett, 2014).

As usually defined, the IC50 is the concentration that gives 50% inhibition. The low end stands for inhibition by little substance, the high end for a need for much substance.

Holding throughout (format): functional, cell-based
For assay [1], the system named is HCT-116. The assay is described as follows: Cytotoxicity against human HCT116 cells after 48 hrs by MTT assay. Conditions: HCT-116, 48 h. The method in brief:
(§1)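 Cells from the six lines were plated and left to adhere for 24 h. They were then exposed to compounds at 100 to 0.01 µM for 48 h. After that the medium was replaced with complete medium and viability was read by MTT. IC50 came from the concentration series, and each experiment was done three times.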
Background: Formazan colour is commonly taken as a measure of viable cells.

The test system of assay [2] is HeLa. The experiment in a line: Cytotoxicity against human HeLa cells after 48 hrs by MTT assay. The method in brief: as §1
A short description of assay [3]: Cytotoxicity against human Bel7404 cells after 48 hrs by MTT assay. Conditions: BEL-7404, 48 h. The method in brief:
as §1

Assay [4] concerns SK-OV-3. The experiment in a line: Cytotoxicity against human SKOV3 cells after 48 hrs by MTT assay. The settings on record: SK-OV-3, 48 h. The method in brief: as §1
Assay [5] relates to HepG2. The assay is described as follows: Cytotoxicity against human HepG2 cells after 48 hrs by MTT assay. The settings on record: HepG2, 48 h. The method in brief: as §1
In assay [6] the test system is NCI-H460. The experiment in a line: Cytotoxicity against human NCI-H460 cells after 48 hrs by MTT assay. The settings on record: NCI-H460, 48 h. The method in brief:
as §1

For the compound `CC(C)c1ccc2c(c1)CC[C@H]1[C@](C)(C(=O)N[C@H](Cc3ccccc3)C(=O)Nc3cccc(F)c3)CCC[C@]21C`, the 50% inhibitory concentration (IC50) in assay [1] worked out at 34.8 µM; in assay [2], 13.9 µM; in assay [3] it was 27.4 µM; in assay [4], 33.9 µM; in assay [5] it was 23.9 µM; in assay [6], 26.1 µM.
For `CC(C)c1ccc2c(c1)CC[C@H]1[C@](C)(C(=O)N[C@H](Cc3ccccc3)C(=O)Nc3ccc(Cl)cc3)CCC[C@]21C`, the 50% inhibitory concentration (IC50) in assay [1] came to 37.8 µM; in assay [2], 12.2 µM; in assay [3], 33.6 µM; in assay [4], 26.3 µM; in assay [5], 26.3 µM; in assay [6], 15.8 µM.
Turning to `CC(C)c1ccc2c(c1)CC[C@H]1[C@](C)(C(=O)N[C@H](Cc3ccccc3)C(=O)Nc3cccc(Cl)c3)CCC[C@]21C`, the half-maximal inhibitory concentration (IC50) in assay [1] came out at 45.9 µM; in assay [2], 13.1 µM; in assay [3], 23.8 µM; in assay [4] it was 30.6 µM; in assay [5], 24.7 µM; in assay [6], 26.3 µM.
In the case of `COc1cccc(NC(=O)[C@@H](Cc2ccccc2)NC(=O)[C@]2(C)CCC[C@]3(C)c4ccc(C(C)C)cc4CC[C@@H]23)c1`, the concentration for half-maximal inhibition (IC50) was 35.8 µM in assay [1]; 25.8 µM in assay [2]; 38.5 µM in assay [3]; 30.5 µM in assay [4]; 29.5 µM in assay [5]; 40.4 µM in assay [6].
On to `CC(C)c1ccc2c(c1)CC[C@H]1[C@](C)(C(=O)N[C@H](Cc3ccccc3)C(=O)Nc3ccc(F)c(Cl)c3)CCC[C@]21C`, for which the concentration for half-maximal inhibition (IC50) in assay [1] worked out at 39.3 µM; in assay [2], 11.1 µM; in assay [3], 26.1 µM; in assay [4], 30.5 µM; in assay [5], 32.9 µM; in assay [6] it was 26.8 µM.
As for `CC(C)c1ccc2c(c1)CC[C@H]1[C@](C)(C(=O)N[C@H](Cc3ccccc3)C(=O)Nc3ccc(Cl)c(Cl)c3)CCC[C@]21C`, the IC50 in assay [1] turned out to be 40.9 µM; in assay [2] it was 28.8 µM; in assay [3], 44.7 µM; in assay [4], 33.1 µM; in assay [5] it was 20.4 µM; in assay [6] it was 27 µM.
`CC(C)c1ccc2c(c1)CC[C@H]1[C@](C)(C(=O)N[C@H](Cc3ccccc3)C(=O)Nc3ccc(C(F)(F)F)cc3)CCC[C@]21C`: the IC50 was 27.4 µM in assay [1]; 10.5 µM in assay [2]; 36.1 µM in assay [3]; 36.3 µM in assay [4]; 21.6 µM in assay [5]; 28.9 µM in assay [6].
For `CC(C)c1ccc2c(c1)CC[C@H]1[C@](C)(C(=O)N[C@H](Cc3ccccc3)C(=O)Nc3ccc(F)cc3)CCC[C@]21C`, the IC50 in assay [1] is 27.4 µM; in assay [2], 10.8 µM; in assay [3], 21 µM; in assay [4] it was 20.1 µM; in assay [5], 27.1 µM; in assay [6], 22.8 µM.
Turning to `CC(C)c1ccc2c(c1)CC[C@H]1[C@](C)(C(=O)O)CCC[C@]21C` [DEHYDROABIETIC ACID], the IC50 in assay [1] is 35.2 µM; in assay [2], 29.4 µM; in assay [3], 34.7 µM; in assay [4], 75 µM; in assay [5], 76.8 µM; in assay [6], 80.5 µM.
Regarding `COc1ccc(OC)c(NC(=O)[C@@H](Cc2ccccc2)NC(=O)[C@]2(C)CCC[C@]3(C)c4ccc(C(C)C)cc4CC[C@@H]23)c1`, the IC50 in assay [1] was found to be 36.8 µM; in assay [2] it was 19.3 µM; in assay [3] it was 56.3 µM; in assay [4], 53.8 µM; in assay [5] it was 38.1 µM; in assay [6], 27.4 µM.
As to `CC(C)c1ccc2c(c1)CC[C@H]1[C@](C)(C(=O)N[C@H](Cc3ccccc3)C(=O)Nc3ccc(Br)cc3)CCC[C@]21C`, the IC50 in assay [1] was 35.3 µM; in assay [2] it was 15.2 µM; in assay [3], 16.9 µM; in assay [4] it was 28.7 µM; in assay [5] it was 34.6 µM; in assay [6], 28.7 µM.
Turning to `CC(C)c1ccc2c(c1)CC[C@H]1[C@](C)(C(=O)N[C@H](Cc3ccccc3)C(=O)Nc3cccc([N+](=O)[O-])c3)CCC[C@]21C`, the IC50 turned out to be 27.4 µM in assay [1]; 12.8 µM in assay [2]; 27.1 µM in assay [3]; 20.1 µM in assay [4]; 25.3 µM in assay [5]; 32.8 µM in assay [6].
For `CC(C)c1ccc2c(c1)CC[C@H]1[C@](C)(C(=O)N[C@H](Cc3ccccc3)C(=O)Nc3cccc(Br)c3)CCC[C@]21C`, the IC50 was found to be 44.1 µM in assay [1]; 25.1 µM in assay [2]; 19.9 µM in assay [3]; 38.8 µM in assay [4]; 22.9 µM in assay [5]; 33.3 µM in assay [6].
Consider `Cc1ccc(NC(=O)[C@@H](Cc2ccccc2)NC(=O)[C@]2(C)CCC[C@]3(C)c4ccc(C(C)C)cc4CC[C@@H]23)cc1Cl`, for which the 50% inhibitory concentration (IC50) in assay [1] came out at 32.3 µM; in assay [2], 10.1 µM; in assay [3], 41.2 µM; in assay [4], 37.8 µM; in assay [5] it was 36.9 µM; in assay [6], 26.1 µM.
As to `O=c1[nH]cc(F)c(=O)[nH]1` [FLUOROURACIL], the IC50 is 24.4 µM in assay [1]; 80.5 µM in assay [2]; 26.8 µM in assay [3]; 27 µM in assay [5]; 36 µM in assay [6].
In the case of `CC(C)c1ccc2c(c1)CC[C@H]1[C@](C)(C(=O)N[C@H](Cc3ccccc3)C(=O)Nc3ccccc3Cl)CCC[C@]21C`, the 50% inhibitory concentration (IC50) was determined as 25.5 µM in assay [1]; 10.3 µM in assay [2]; 15.8 µM in assay [3]; 13.5 µM in assay [4]; 25.3 µM in assay [5]; 15.2 µM in assay [6].
For `Cc1ccc(NC(=O)[C@@H](Cc2ccccc2)NC(=O)[C@]2(C)CCC[C@]3(C)c4ccc(C(C)C)cc4CC[C@@H]23)cc1C`, the half-maximal inhibitory concentration (IC50) in assay [1] came to 32.1 µM; in assay [2], 14.3 µM; in assay [3], 48.2 µM; in assay [4], 51.8 µM; in assay [5], 42.8 µM; in assay [6], 37 µM.
`CC(C)c1ccc2c(c1)CC[C@H]1[C@](C)(C(=O)N[C@H](Cc3ccccc3)C(=O)Nc3ccccc3)CCC[C@]21C`: the half-inhibitory concentration (IC50) was determined as 30.3 µM in assay [1]; 18.9 µM in assay [2]; 16.7 µM in assay [3]; 27.4 µM in assay [4]; 27.7 µM in assay [5]; 28.2 µM in assay [6].
On to `Cc1cccc(NC(=O)[C@@H](Cc2ccccc2)NC(=O)[C@]2(C)CCC[C@]3(C)c4ccc(C(C)C)cc4CC[C@@H]23)c1`, for which the IC50 in assay [1] worked out at 32.5 µM; in assay [2], 18.2 µM; in assay [3], 34.6 µM; in assay [4] it was 29.8 µM; in assay [5], 26.9 µM; in assay [6] it was 32.4 µM.
Turning to `CC(C)c1ccc2c(c1)CC[C@H]1[C@](C)(C(=O)N[C@H](Cc3ccccc3)C(=O)Nc3cc(Cl)ccc3Cl)CCC[C@]21C`, the half-maximal inhibitory concentration (IC50) was determined as 24.1 µM in assay [1]; 14.9 µM in assay [2]; 31 µM in assay [3]; 21.6 µM in assay [4]; 23.4 µM in assay [5]; 15.8 µM in assay [6].
